Source: PubChem BioAssay (several laboratories)
This is a sample that favours compounds with a hit; in the whole collection about 11% have one here.
Diaph act CS: compounds boosting diaphorase resazurin reduction – biochemical, uHTS, resorufin fluorescence, counter-screen for diaphorase-coupled primary assays, primary screen | Diaphorase/resazurin coupled assay, 16 min; stronger effect = higher value; 1 = vehicle wells, 0 = NADH-free wells | activation factor at 20 µM | hit rate 0.005% among 190,000;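 active means diaphorase activity raised at least twofold by the compound at 20 µM; inactive means activation factor below 2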
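Material: bacterial diaphorase enzyme (C. kluyveri); amount: enzyme 0.07 U/mL final; reagent: NADH substrate 0.114 mM plus resazurin dye 0.1 mM, final; doses: single compound dose of 20 µM, 1% DMSO final; timing: 16 min enzyme reaction, ambient temperature; measured by: fluorescence of resorufin, 544 nm excitation, 590 nm emission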
Lmaj promast: Leishmania major promastigote growth inhibition, primary screen. Leishmania major promastigotes, resazurin fluorescence viability. inhibition, % at 10 µM. hit rate 9% among 200,000. AID 1063, 2008;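 further: promastigotes grown with compound for 44 hours at 28 °C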
WT yeast gro inh: growth inhibition of WT strain, primary screen, mitochondrial fusion inhibitor project, WT and mutant strains, chemical genetic. hit rate 2.1% among 190,000. AID 1362, 2008. mitochondrial fusion phenotypic screen. inhibition, % at 10 µM; in the data active means inhibition above about 58%; tested in S. cerevisiae
Diaphorase inh: diaphorase inhibitors and chemical oxidizers, primary screen, counter-screen for diaphorase-coupled primary assays, biochemical, uHTS, resorufin fluorescence. diaphorase resazurin-to-resorufin fluorescence, NADH, 16 min; bacterial (C. kluyveri) enzyme, not human. inhibition, % at 20 µM. hit rate 0.69% among 190,000. AID 1217, 2008;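 active means primary screen inhibition at 20 µM above a set limit, cut at about 50% in these data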;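 further: plate controls were DMSO with full reaction for no effect and wells lacking NADH for full effect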
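Benchmarks: positive control wells lacking NADH, neutral wells with DMSO only. System: bacterial diaphorase enzyme (C. kluyveri). Input: 0.14 U/mL diaphorase, enzyme working solution. Detection: resorufin fluorescence, excitation 544 nm, emission 590 nm. Times: 16-min room-temperature incubation before reading.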
G6PDH counter: L. mesenteroides G6PDH inhibitors, counter-screen for G6PDH-coupled screening assays, biochemical, Leuconostoc mesenteroides enzyme. AID 1020, 2008. hit rate 0.12% among 200,000. inhibition, % at 5 µM. Purified L. mesenteroides G6PDH, diaphorase/resazurin coupled fluorescence, 45 min. glucose-6-phosphate dehydrogenase [Leuconostoc mesenteroides]
* hit, by the source's call. Unless noted, no stated cut-off is given here; in the data, active means inhibition above about 50%; inactive means the rest.

SMILES	Diaph act CS	Lmaj promast	WT yeast gro inh	Diaphorase inh	G6PDH counter
COc1ccc(-c2nnc(SCc3nc4ccccc4s3)n2C(C)C)cc1	1	84*	-6	5	15
Cc1cc(Nc2ccc3c(c2)OCCO3)c2cccc(C)c2n1	0.9	85*	13	6	-5
COCCN1C(=O)c2ccccc2C(C(=O)Nc2ccc3c(c2)OCCO3)C1c1ccc(F)cc1 (configuration not stated)	0.9	4	-28	8	12
Cc1ccccc1CN1CCc2c(OCC(=O)N3CCCc4ccccc43)cccc2C1=O	0.8	96*	62*	15	0
Cc1cc(C)c(C)c(S(=O)(=O)NC2CCN(Cc3ccccc3)CC2)c1C	0.9	59*	15	8	0
Cc1ccc2nc(N3CCN(S(=O)(=O)c4ccc(C)c(Cl)c4)CC3)c(C#N)cc2c1	0.9	24	-4	12	9
CS(=O)(=O)Nc1ccc(C2=NN(S(=O)(=O)c3ccc(F)cc3)C(c3ccco3)C2)cc1 (configuration not stated)	0.8	5	4	24	7
CC(=O)N1CCN(C2c3cccc4cccc(c34)C2NS(=O)(=O)c2ccccc2)CC1 (configuration not stated)	0.8	1	16	16	-2
COc1cc(OC)c(OC)cc1CN1CCN(S(=O)(=O)c2ccc(NC(C)=O)cc2)CC1	0.5	-5	-8	52*	32
CCOC(=O)c1cccc2c1-c1ccccc1/C2=N/O	0.8	19	73*	16	2
C=CCn1c(SCc2csc(-c3ccc(C)cc3)n2)nnc1-c1ccccc1OC	0.9	100*	81*	13	-20
COc1cccc(/C=N/NC(=O)c2cc3cc([N+](=O)[O-])ccc3s2)c1O	1	100*	9	1	-20
c1csc(C(c2nnnn2C2CCCCC2)N2CCCC3(CCCCC3)C2)c1 (configuration not stated)	0.8	38	62*	19	8
CCOC(=O)C(=NC1CCS(=O)(=O)C1)NNc1ccc(Br)cc1 (configuration not stated)	0.9	-4	59*	13	-1
Cn1c(-c2ccc3c(c2)OCO3)cnc1N	1	7	56	-4	-1
Cc1ccc2nc(-c3ccc(NC(=S)NC(=O)C(C)C)cc3)sc2c1	0.9	1	-5	12	5
COc1ccc(O)c(C=Nc2cc(NC(C)=O)c(Cl)cc2Cl)c1	0.8	64*	5	16	-2
CCOC(=O)C1CCCN(Cc2ccc(OCC)cc2)C1 (configuration not stated)	0.9	90*	1	5	5
COc1cc(Br)cc(CNc2ccc(F)c([N+](=O)[O-])c2)c1O	0.9	5	35	10	2
CC(Sc1nnc(NCc2ccccc2)s1)C(=O)Nc1ccc2c(c1)C(=O)c1ccccc1C2=O (configuration not stated)	0.6	-2	21	39	-1
Cc1ccc(C2(c3noc(CN4CCC(c5ccncc5)CC4)n3)CCCC2)cc1	0.8	51*	49	21	1
CCOC(=O)C1CCCN(CCC(=O)Nc2ccccc2C)C1 (configuration not stated)	1	-4	5	-5	11
CC1(C)Cc2ccccc2C(/C(=N/O)C(N)=O)=N1	0.9	61*	-11	13	6
CCN1CCCC1CNc1ncnc2c1[nH]c1ccc(Cl)cc12 (configuration not stated)	0.9	96*	-5	15	3
Cc1ccc(C(=O)N2CCN(c3ccccn3)CC2)cc1[N+](=O)[O-]	1	-3	-2	0	2
SMILES	Diaph act CS	Lmaj promast	WT yeast gro inh	Diaphorase inh	G6PDH counter
O=C(c1ccc(C(=O)N2CCCc3ccccc32)s1)N1CCCc2ccccc21	0.8	8	97*	18	12
CCOC(=O)C1(Cc2ccccc2)CCN(Cc2ccc3c(c2)OCCO3)CC1	1	92*	33	-5	10
CC(C)Cn1c(SCC(=O)Nc2cccc(S(N)(=O)=O)c2)nc2ccccc2c1=O	0.8	23	-1	22	-4
CCn1ccc2cc(OC)ccc2c1=S	0.9	-3	1	14	-1
Cc1ccc(N2C(=O)C(O)(C(F)(F)F)C3=C2CC(C)(C)CC3=O)cc1 (configuration not stated)	1	-3	-6	2	2
CN1c2ccccc2C(C)(C)C12CC(c1cccc(S(=O)(=O)N3CCCC3)c1)=NO2 (configuration not stated)	1	73*	5	-5	14
CC(C)CCN1CCN(Cc2nc3ccccc3s2)CC1CCO (configuration not stated)	1	82*	-17	4	6
Cc1coc2c1C(=O)C(=O)c1c-2ccc2c1CCCC2(C)C	0.7	98*	73*	31	45
O=[N+]([O-])c1ccccc1/C=N/Nc1nccnc1Cl	0.9	-5	37	7	-2
C/C(=N\NC(=O)c1cccc(S(=O)(=O)N2CCCCC2)c1)c1ccc(C)o1	0.9	82*	-18	14	5
Cc1ccc(OCCn2c(CCNC(=O)C(C)C)nc3ccccc32)cc1	0.9	1	30	5	4
CCOC(=O)c1ccc(CNCc2ccc(Br)cc2)cc1	0.9	45	14	7	6
Cc1ccc(C(=O)Nc2ncc3c(n2)CC(c2ccco2)CC3=O)cc1 (configuration not stated)	0.9	-4	9	6	9
O=C(Oc1c(CN2CCOCC2)cc(Cl)c2cccnc12)c1ccccc1Cl	0.6	100*	4	42	24
O=C(C[n+]1cc(-c2ccc(Cl)cc2)n2c1CCC2)N1c2ccccc2Sc2ccccc21	0.9	81*	8	12	4
COc1ccc(C(=O)NCC(=O)OCC(=O)c2ccc3c(c2)NC(=O)CO3)cc1	0.9	-5	-2	10	11
CCOC(=O)N1CCN(CC(=O)Nc2ccc(C)c(Br)c2)CC1	1	-2	-5	4	1
CCn1c(SCC(=O)Nc2ncc(C(F)(F)F)cc2Cl)nnc1-c1ccccc1	1	-8	-39	2	0
Cc1ccc2c(c1)cc(CN(Cc1cccnc1)C(=O)NCc1ccccc1)c1nnnn12	0.9	100*	-9	14	-30
Cc1cc(C)c(O)c(-c2cc(C(=O)Nc3ccc(S(=O)(=O)N4CCOCC4)cc3)[nH]n2)c1	0.8	90*	-20	22	-3
COc1ccc(-c2nc3nc(C)cc(C)n3n2)cc1	0.9	-1	2	15	-8
COc1ccc(O)c(C(=O)CC(=O)c2ccc(F)cc2)c1	0.9	53*	-3	13	2
CCn1c(CCC(=O)Nc2cc(F)ccc2C)nc2cc(S(=O)(=O)N(C)C)ccc21	0.9	3	1	11	-5
COc1cc(C(c2nnnn2C2CCCC2)N2CCN(C)CC2)cc(OC)c1OC (configuration not stated)	0.9	9	-9	8	3
